Assay results from ChEMBL document CHEMBL3797146, “FimH Antagonists: Phosphate Prodrugs Improve Oral Bioavailability” (J Med Chem, 2016).

Key:
[1] = Thermodynamic solubility of the compound in 50 mM pH 6.5 phosphate buffer by LC-MS method; assay type: physicochemical; settings: read-out: Therm_solubility
Summary of the method: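 Thermodynamic solubility determined in phosphate buffer (50 mM, pH 6.5).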

[2] = Stability of the compound assessed as half life for human Caco2 cells phosphatase mediated compound hydrolysis at 62.5 uM by LC-MS method; assay type: ADME, cell-based; settings: Caco-2 cells
Summary of the method: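 Prodrug in Dulbecco's Modified Eagle's Medium (62.5 µM) applied to the apical chamber of the Caco-2 system. Unchanged prodrug was monitored by LC-MS, and t1/2 was calculated from remaining prodrug concentration versus incubation time.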

[3] = Drug metabolism in human Caco2 cells assessed as active parent compound level in basolateral side at 62.5 uM applied at apical compartment measured after 60 mins by LC-MS method; assay type: ADME, cell-based; settings: caco-2, 1 h
Summary of the method: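 Caco-2 monolayer. Test article in Dulbecco's Modified Eagle's Medium at 62.5 µM was applied to the apical chamber. After 60 min, the active principle that had accumulated in the basal receiver chamber was quantified.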

Mus musculus [4] = assay: Cmax in C3H/HeN mouse assessed as compound 5 level at 10 mg/kg, po administered as single dose by LC-MS method; assay type: ADME, organism-based; design: dose 10 mg/kg, route oral; settings: in vivo
Summary of the method: (§1)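 Single oral dose given to female C3H/HeN mice. Active principle was measured in urine over 0–24 h, and Cmax, Tmax and urine AUC0–24 were derived from the concentration profiles. The 7.7 mg/kg dose was given as a suspension. Values are means with SD for groups of three mice, or five at 7.7 mg/kg.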

Mus musculus [5] = assay: Tmax in C3H/HeN mouse assessed as compound 5 level at 10 mg/kg, po administered as single dose by LC-MS method; assay type: ADME, organism-based; settings: in vivo; summary of the method: as §1
[6] = AUC (0 to 24 hrs) in C3H/HeN mouse urine assessed as compound 5 level at 10 mg/kg, po administered as single dose by LC-MS method; assay type: ADME, organism-based; design: time < 24 hr, dose 10 mg/kg, route oral; settings: in vivo; summary of the method: as §1
Mus musculus [7] = assay: Cmax in C3H/HeN mouse assessed as compound 4 level at 10 mg/kg, po administered as single dose by LC-MS method; assay type: ADME, organism-based; design: dose 10 mg/kg, route oral; settings: in vivo; summary of the method: as §1
Mus musculus [8] = assay: Tmax in C3H/HeN mouse assessed as compound 4 level at 10 mg/kg, po administered as single dose by LC-MS method; assay type: ADME, organism-based; settings: in vivo; summary of the method: as §1
[9] = AUC (0 to 24 hrs) in C3H/HeN mouse urine assessed as compound 4 level at 10 mg/kg, po administered as single dose by LC-MS method; assay type: ADME, organism-based; design: dose 10 mg/kg, time < 24 hr, route oral; settings: in vivo; summary of the method: as §1
[10] = Stability in fasted state simulated gastric fluid assessed as parent compound remaining in absence of pepsin after 2 hrs; assay type: ADME, tissue-based, Stomach; settings: fasted state simulated gastric fluid without pepsin; read-out: Stability
Summary of the method: (§2)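 Compound incubated for 120 min in fasted- or fed-state simulated gastric fluid, in simulated gastric fluid, or in buffer sGF (sGF prepared without pepsin), with water as reference medium. Remaining compound is expressed as percent of the t=0 concentration, as the mean of triplicates ± SD.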

[11] = Stability in fed state simulated gastric fluid assessed as parent compound remaining in absence of pepsin after 2 hrs; assay type: ADME, tissue-based, Stomach; settings: fed state simulated gastric fluid without pepsin; read-out: Stability; summary of the method: as §2
[12] = Stability in simulated gastric fluid assessed as parent compound remaining in absence of pepsin after 2 hrs; assay type: ADME, tissue-based, Stomach; settings: simulated gastric fluid without pepsin; read-out: Stability; summary of the method: as §2
[13] = Stability in buffer simulated gastric fluid assessed as parent compound remaining in absence of pepsin after 2 hrs; assay type: ADME, tissue-based, Stomach; settings: buffer simulated gastric fluid without pepsin; read-out: Stability; summary of the method: as §2
[14] = Stability in water assessed as parent compound remaining in absence of pepsin after 2 hrs; assay type: physicochemical; settings: read-out: Stability; summary of the method: as §2
[15] = Stability in fasted state simulated gastric fluid assessed as parent compound remaining in absence of pancreatin after 2 hrs; assay type: ADME, tissue-based, Stomach; settings: fasted state simulated gastric fluid without pancreatin; read-out: Stability
[16] = Stability in fed state simulated gastric fluid assessed as parent compound remaining in absence of pancreatin after 2 hrs; assay type: ADME, tissue-based, Stomach; settings: fed state simulated gastric fluid without pancreatin; read-out: Stability
[17] = Stability in simulated gastric fluid assessed as parent compound remaining in absence of pancreatin after 2 hrs; assay type: ADME, tissue-based, Stomach; settings: simulated gastric fluid without pancreatin; read-out: Stability
[18] = Stability in water assessed as parent compound remaining in absence of pancreatin after 2 hrs; assay type: physicochemical; settings: read-out: Stability
[19] = Stability in buffer simulated gastric fluid assessed as parent compound remaining in absence of pepsin after 2 hrs; settings: buffer simulated gastric fluid without pepsin

Row | Structure (SMILES) | solubility thermodynamic [1] [µg/mL] | half-life at 62.5 µM [2] [min] | remaining at 2 h [10] [%] | remaining at 2 h [11] [%] | remaining at 2 h [12] [%] | remaining at 2 h [13] [%] | remaining at 2 h [14] [%] | remaining at 2 h [15] [%] | remaining at 2 h [16] [%] | remaining at 2 h [17] [%] | remaining at 2 h [18] [%] | remaining at 2 h [19] [%] | other results
1 | N.N.O=P(O)(O)O[C@@H]1[C@H](O)[C@@H](Oc2ccc(-c3ccccc3)cc2)O[C@H](CO)[C@H]1O | > 3000 | 13 | – | – | – | – | – | – | – | – | – | – | –
2 | N.N.O=[N+]([O-])c1ccc2c(c1)CCN2c1ccc(O[C@H]2O[C@H](COCOP(=O)(O)O)[C@@H](O)[C@H](O)[C@@H]2O)cc1 | > 3000 | 11 | – | – | – | – | – | – | – | – | – | – | Drug metabolism [3]: Dose-dependent effect; Cmax (Mus musculus [4]): 4500 ng/mL; Tmax (Mus musculus [5]): 180 min; AUC [6]: 24.6 µg·h/mL
3 | N.N.O=P(O)(O)O[C@H]1[C@H](O)[C@H](O)[C@@H](Oc2ccc(-c3ccccc3)cc2)O[C@@H]1CO | 2700 | > 60 | – | – | – | – | – | – | – | – | – | – | –
4 | N.N.O=P(O)(O)O[C@@H]1[C@@H](Oc2ccc(-c3ccccc3)cc2)O[C@H](CO)[C@@H](O)[C@@H]1O | > 3000 | 12 | – | – | – | – | – | – | – | – | – | – | –

The next lines start with results.

Row | solubility thermodynamic [1] [µg/mL] | half-life at 62.5 µM [2] [min] | remaining at 2 h [10] [%] | remaining at 2 h [11] [%] | remaining at 2 h [12] [%] | remaining at 2 h [13] [%] | remaining at 2 h [14] [%] | remaining at 2 h [15] [%] | remaining at 2 h [16] [%] | remaining at 2 h [17] [%] | remaining at 2 h [18] [%] | remaining at 2 h [19] [%] | Structure (SMILES) | other results
5 | > 3000 | 12 | – | – | – | – | – | – | – | – | – | – | N#Cc1ccc(-c2ccc(O[C@H]3O[C@H](CO)[C@@H](O)[C@H](OP(=O)([O-])[O-])[C@@H]3O)c(Cl)c2)cc1.[Na+].[Na+] | Drug metabolism [3]: Dose-dependent effect; Cmax (Mus musculus [7]): 40700 ng/mL; Tmax (Mus musculus [8]): 54 min; AUC [9]: 103.9 µg·h/mL
6 | > 3000 | 48 | > 80 | > 80 | > 80 | > 80 | > 80 | > 80 | > 80 | > 80 | > 80 | > 80 | N#Cc1ccc(-c2ccc(O[C@H]3O[C@H](COP(=O)([O-])[O-])[C@@H](O)[C@H](O)[C@@H]3O)c(Cl)c2)cc1.[Na+].[Na+] | –
7 | > 3000 | > 60 | – | – | – | – | – | – | – | – | – | – | N.N.O=P(O)(O)OC[C@H]1O[C@H](Oc2ccc(-c3ccccc3)cc2)[C@@H](O)[C@@H](O)[C@@H]1O | –
8 | > 3000 | 13 | > 80 | > 80 | > 80 | > 80 | > 80 | > 80 | > 80 | > 80 | > 80 | > 80 | N#Cc1ccc(-c2ccc(O[C@H]3O[C@H](CO)[C@@H](O)[C@H](O)[C@@H]3OP(=O)([O-])[O-])c(Cl)c2)cc1.[Na+].[Na+] | –
9 | > 3000 | 43 | > 80 | > 80 | > 80 | > 80 | > 80 | > 80 | > 80 | > 80 | > 80 | > 80 | N#Cc1ccc(-c2ccc(O[C@H]3O[C@H](CO)[C@@H](OP(=O)([O-])[O-])[C@H](O)[C@@H]3O)c(Cl)c2)cc1.[Na+].[Na+] | Cmax (Mus musculus [7]): 57000 ng/mL; Tmax (Mus musculus [8]): 26.4 min; AUC [9]: 226.4 µg·h/mL
